From ChEMBL document CHEMBL1140862, “Berberine analogues as a novel class of the low-density-lipoprotein receptor up-regulators: synthesis, structure-activity relationships, and cholesterol-lowering efficacy” (J Med Chem, 2009)
Activity calls are given as the source filed them. The calls are words filed in the database; no cut-off is given here.

What was measured:
[1] = system: HepG2; assay: Induction of LDLR mRNA expression in human HepG2 cells after 12 hrs by RT-PCR assay relative to untreated control; assay type: functional
Outline: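 HepG2 cells kept in RPMI-1640 with 10% FBS, moved 24 h before dosing to 10% LPDS, then at ~80% confluence to RPMI-1640 with 0.5% LPDS plus compound (5.0 µg/mL in table; concentrations as indicated in figure), 12 h, 37 °C. Total RNA reverse-transcribed, TaqMan real-time PCR, comparative CT method with GAPDH reference; fold of untreated cells (=1); mean of three experiments.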

[2] = system: Bel-7402; assay: Induction of LDLR […] in human Bel7402 cells after 12 hrs by RT-PCR assay relative to control; assay type: functional, cell-based
[3] = system: HepG2; assay: Induction of LDLR protein expression in human HepG2 cells at 10 ug/mL after 12 hrs by flow cytometry; assay type: functional, cell-based
Outline: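 HepG2 cells in LPDS medium treated 12 h with 10 µg/mL compound, detached, fixed in 2% paraformaldehyde at 4 °C overnight, blocked, stained on ice 1 h with rabbit polyclonal anti-LDLR (1:25), then FITC goat anti-rabbit IgG (1:50) 30 min; normal rabbit IgG background control; cell-surface fluorescence by flow cytometry.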

[4] = system: Rattus norvegicus; assay: Reduction of blood cholesterol level in hyperlipidemic Sprague-Dawley rat at 100 mg/kg, po daily twice for 30 days relative to control; assay type: functional; design: scale not given: the % may be the effect or the level left
Outline: (§1)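 Male Sprague-Dawley rats on HFHC diet 8 weeks, then saline suspension by gavage at 100 (mg/kg)/day, twice daily, 30 days (n = 8; untreated HFHC n = 6; normal-diet controls). Fasted tail-snip blood at end point; total cholesterol and LDL-c by commercial kits; percent reduction versus untreated HFHC control; mean ± SEM.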

[5] = system: Mus musculus; assay: Reduction of blood cholesterol level in hyperlipidemic C57BL/6J mouse at 100 mg/kg, po daily twice for 21 days relative to control; assay type: functional; design: scale not given: the % may be the effect or the level left
Outline: (§2)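 Male C57BL/6J mice fed HFHC diet 8 weeks, then gavaged twice daily (0.2 mL saline suspension) at 100 (mg/kg)/day for 21 days (n = 8; untreated n = 6). Fasted tail-snip blood; total cholesterol and LDL-c by commercial kits relative to untreated control.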

[6] = system: Rattus norvegicus; assay: Reduction of blood cholesterol level in hyperlipidemic Sprague-Dawley rat at 100 mg/kg, po daily twice; assay type: functional, organism-based; design: dose 100 mg/kg; conditions: TDE = time-dependent effect
[7] = system: Rattus norvegicus; assay: Reduction of blood low density lipoprotein cholesterol level in hyperlipidemic Sprague-Dawley rat at 100 mg/kg, po daily twice; assay type: functional, organism-based; design: dose 100 mg/kg; conditions: TDE = time-dependent effect
[8] = system: Rattus norvegicus; assay: Reduction of blood low density lipoprotein cholesterol level in hyperlipidemic Sprague-Dawley rat at 100 mg/kg, po daily twice for 30 days relative to control; assay type: functional; design: scale not given: the % may be the effect or the level left; outline: as §1
[9] = system: Rattus norvegicus; assay: Induction of HMG-CoA reductase mRNA expression in hyperlipidemic Sprague-Dawley rat liver at 100 mg/kg, po daily twice for 30 days by RT-PCR; assay type: functional, organism-based; design: dose 100 mg/kg
Outline: (§3)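 Male Sprague-Dawley rats (180 ± 10 g) fed HFHC diet (2% cholesterol, 10% yolk powder, 15% lard, 0.2% sodium cholate) 8 weeks, then gavaged with compound suspended in saline, 100 (mg/kg)/day, twice daily, 30 days (n = 8; untreated n = 6). Liver RNA, TaqMan real-time RT-PCR, comparative CT with GAPDH; fold of untreated HFHC control.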

[10] = Elimination half life in po dosed human; assay type: ADME, organism-based; conditions: in vivo, read-out: beta t1/2 (converted)
[11] = system: Mus musculus; assay: Reduction of blood low density lipoprotein cholesterol level in hyperlipidemic C57BL/6J mouse at 100 mg/kg, po daily twice for 21 days relative to control; assay type: functional; design: scale not given: the % may be the effect or the level left; outline: as §2
[12] = system: Mus musculus; assay: Acute toxicity in po dosed Kunming mouse after 14 days; assay type: organism-based; conditions: in vivo, 336 h
Outline: (§4)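 Male Kunming mice (19 ± 1 g), six per group, given a single oral dose of saline (control) or compound at 250, 1000 or 5000 mg/kg. Animals weighed daily and monitored 14 days. Then sacrificed; liver, kidney, heart, lung, brain and colon fixed in 10% formaldehyde at room temperature and examined by H&E histology.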

[13] = system: Mus musculus; assay: Acute toxicity in po dosed Kunming mouse assessed as lung damage upto 5000 mg/kg, po after 14 days by hematoxylin and eosin staining; assay type: organism-based; design: dose 5000 mg/kg, route oral; conditions: in vivo, 336 h; outline: as §4
[14] = system: Rattus norvegicus; assay: Toxicity in hyperlipidemic Sprague-Dawley rat assessed as food intake reduction at 100 mg/kg, po daily twice for 30 days; assay type: organism-based; design: dose 100 mg/kg, route oral; conditions: in vivo, 720 h
Outline: (§5)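 Hyperlipidemic Sprague-Dawley rats (HFHC diet 8 weeks) gavaged with saline suspension, 100 (mg/kg)/day twice daily, 30 days. Body weight and food intake monitored; fasted blood before and after treatment assayed with commercial kits for AST, ALT, BUN and creatinine; mean and sd.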

[15] = system: Rattus norvegicus; assay: Induction of LDLR mRNA expression in hyperlipidemic Sprague-Dawley rat liver at 100 mg/kg, po daily twice for 17 days by RT-PCR relative to control; assay type: functional, organism-based; design: dose 100 mg/kg
Outline: (§6)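 Hyperlipidemic male Sprague-Dawley rats (HFHC diet 8 weeks) untreated (n = 6) or gavaged twice daily with saline suspension at 100 or 300 (mg/kg)/day (n = 8 each) for 17 days. Liver total RNA, real-time RT-PCR for LDLR, GAPDH-normalized, fold of HFHC group (=1); mean ± SE, one-way ANOVA.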

[16] = system: Rattus norvegicus; assay: Induction of LDLR mRNA expression in hyperlipidemic Sprague-Dawley rat liver at 100 mg/kg, po daily twice for 30 days by RT-PCR relative to control; assay type: functional; outline: as §3
[17] = system: Mus musculus; assay: Acute toxicity in Kunming mouse assessed as heart damage upto 5000 mg/kg, po after 14 days by hematoxylin and eosin staining; assay type: organism-based; design: dose 5000 mg/kg, route oral; conditions: in vivo, 336 h; outline: as §4
[18] = system: Rattus norvegicus; assay: Reduction of blood cholesterol level in hyperlipidemic Sprague-Dawley rat at 300 mg/kg, po daily twice for 17 days relative to control; assay type: functional; design: scale not given: the % may be the effect or the level left
Outline: (§7)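 Hyperlipidemic Sprague-Dawley rats (HFHC diet 8 weeks) untreated (n = 6) or gavaged twice daily with saline suspension at 100 or 300 (mg/kg)/day (n = 8 each) for 17 days; fasted tail-snip blood at end point; total cholesterol and LDL-c by commercial kits, relative to untreated control.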

[19] = system: Mus musculus; assay: Acute toxicity in Kunming mouse assessed as liver damage upto 5000 mg/kg, po after 14 days by hematoxylin and eosin staining; assay type: organism-based; design: dose 5000 mg/kg, route oral; conditions: in vivo, 336 h; outline: as §4
[20] = system: Rattus norvegicus; assay: Toxicity in hyperlipidemic Sprague-Dawley rat assessed as weight loss at 100 mg/kg, po daily twice for 30 days; assay type: organism-based; design: dose 100 mg/kg, route oral; conditions: in vivo, 720 h; outline: as §5
[21] = system: Mus musculus; assay: Acute toxicity in Kunming mouse assessed as kidney damage upto 5000 mg/kg, po after 14 days by hematoxylin and eosin staining; assay type: organism-based; design: dose 5000 mg/kg, route oral; conditions: in vivo, 336 h; outline: as §4
[22] = system: Mus musculus; assay: Induction of LDLR mRNA expression in hyperlipidemic C57BL/6J mouse liver at 100 mg/kg, po daily twice for 21 days by RT-PCR relative to control; assay type: functional
Outline: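 Male C57BL/6J mice (21 ± 2 g) fed HFHC diet 8 weeks, then gavaged twice daily with saline suspension at 100 (mg/kg)/day for 21 days (n = 8; untreated n = 6). Liver LDLR mRNA by TaqMan real-time RT-PCR, comparative CT with GAPDH, relative to untreated control.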

[23] = system: Rattus norvegicus; assay: Reduction of blood low density lipoprotein cholesterol level in hyperlipidemic Sprague-Dawley rat at 100 mg/kg, po daily twice for 17 days relative to control; assay type: functional; design: scale not given: the % may be the effect or the level left; outline: as §7
[24] = system: Mus musculus; assay: Acute toxicity in Kunming mouse assessed as colon damage upto 5000 mg/kg, po after 14 days by hematoxylin and eosin staining; assay type: organism-based; design: dose 5000 mg/kg, route oral; conditions: in vivo, 336 h; outline: as §4
[25] = system: Mus musculus; assay: Acute toxicity in Kunming mouse assessed as change in body weight at 250 mg/kg, po; assay type: organism-based; design: dose 250 mg/kg, route oral; conditions: in vivo; outline: as §4
[26] = system: Mus musculus; assay: Acute toxicity in Kunming mouse assessed as brain damage upto 5000 mg/kg, po after 14 days by hematoxylin and eosin staining; assay type: organism-based; design: dose 5000 mg/kg, route oral; conditions: in vivo, 336 h; outline: as §4
[27] = system: Rattus norvegicus; assay: Toxicity in hyperlipidemic Sprague-Dawley rat assessed as liver and kidney function abnormalities at 100 mg/kg, po daily twice for 30 days; assay type: organism-based; design: dose 100 mg/kg, route oral; conditions: in vivo, 720 h; outline: as §5
[28] = system: Mus musculus; assay: Acute toxicity in Kunming mouse assessed as change in body weight at 1000 mg/kg, po; assay type: organism-based; design: dose 1000 mg/kg, route oral; conditions: in vivo; outline: as §4
[29] = system: Rattus norvegicus; assay: Induction of LDLR mRNA expression in hyperlipidemic Sprague-Dawley rat liver at 300 mg/kg, po daily twice for 17 days by RT-PCR relative to control; assay type: functional; outline: as §6
[30] = system: Rattus norvegicus; assay: Reduction of blood low density lipoprotein cholesterol level in hyperlipidemic Sprague-Dawley rat at 300 mg/kg, po daily twice for 17 days relative to control; assay type: functional; design: scale not given: the % may be the effect or the level left; outline: as §7
[31] = system: Rattus norvegicus; assay: Reduction of blood cholesterol level in hyperlipidemic Sprague-Dawley rat at 100 mg/kg, po daily twice for 17 days relative to control; assay type: functional; design: scale not given: the % may be the effect or the level left; outline: as §7

SMILES: COc1ccc2c(c1OC)C[N+]1(Cc3ccccc3)CCc3cc4c(cc3C1C2)OCO4.[Br-] (centres undefined)
- fold change (FC) [1]: 1.1

SMILES: CC[N+]12CCc3cc4c(cc3C1Cc1cc(OC)c(OC)cc1C2)OCO4.[Br-] (centres undefined)
- fold change (FC) [1]: 0.8

SMILES: CCC[N+]12CCc3cc4c(cc3C1Cc1cc(OC)c(OC)cc1C2)OCO4.[I-] (centres undefined)
- fold change (FC) [1]: 0.9

SMILES: CCOC(=O)C[N+]12CCc3cc4c(cc3C1Cc1cc(OC)c(OC)cc1C2)OCO4.[Br-] (centres undefined)
- fold change (FC) [1]: 1

SMILES: COc1cc2c(cc1OC)-c1cc3ccc(OC)c(OC)c3c[n+]1CC2.[I-]
- fold change (FC) [1]: 0.8

SMILES: COc1cc2c(cc1OC)CN1CCc3cc4c(cc3C1C2)OCO4 (centres undefined)
- fold change (FC) [1]: 1.3

SMILES: COc1cc2c(cc1OC)C[N+]1(C)CCc3cc4c(cc3C1C2)OCO4.[I-] (centres undefined)
- fold change (FC) [1]: 0.9

SMILES: CCC[N+]12CCc3cc4c(cc3C1Cc1ccc(OC)c(OC)c1C2)OCO4.[I-] (centres undefined)
- fold change (FC) [1]: 1.2

SMILES: CC[N+]12CCc3cc4c(cc3C1Cc1ccc(OC)c(OC)c1C2)OCO4.[Br-] (centres undefined)
- fold change (FC) [1]: 1

SMILES: COc1cc2c(cc1OC)C[N+]1(Cc3ccccc3)CCc3cc4c(cc3C1C2)OCO4.[Br-] (centres undefined)
- fold change (FC) [1]: 0.9

SMILES: COc1ccc2c(Cc3ccccc3)c3[n+](cc2c1OC)CCc1cc2c(cc1-3)OCO2.[Br-]
- fold change (FC) [1]: 1.4

SMILES: CCCCCCc1c2[n+](cc3cc(OC)c(OC)cc13)CCc1cc3c(cc1-2)OCO3.[Cl-]
- fold change (FC) [1]: 1.1

SMILES: COc1ccc2cc3[n+](cc2c1OC)CCc1cc2c(cc1-3)OCO2.[Cl-] [BERBERINE CHLORIDE]
- Activity [2]: Active
- Activity [3]: Active
- fold change (FC) [1]: 2.2
- Activity [4]: 27.4%
- Activity [5]: 16.7%
- Activity [6]: tde
- Activity [7]: tde
- Activity [8]: 31.6%
- Activity [9]: inactive
- half-life [10]: 2.94 h
- Activity [11]: 23.9%

SMILES: COc1ccc2c(c1OC)CN1CCc3cc4c(cc3[C@@H]1C2)OCO4 [CANADINE]
- fold change (FC) [1]: 1

SMILES: COc1cc2c(cc1O)-c1cc3ccc(OC)c(OC)c3c[n+]1CC2.[I-] [COLUMBAMINE IODIDE]
- fold change (FC) [1]: 1

SMILES: COc1cc2cc3[n+](cc2cc1OC)CCc1cc2c(cc1-3)OCO2.[Cl-] [PSEUDOBERBERINE]
- Activity [12]: Non-toxic
- Activity [13]: Non-toxic
- Activity [14]: Non-toxic
- Activity [3]: Active
- fold change (FC) [1]: 3.5
- Activity [15]: Active
- fold change (FC) [16]: 2.9
- Activity [17]: Non-toxic
- Activity [4]: 42.6%
- Activity [18]: 46.3%
- Activity [19]: Non-toxic
- Activity [20]: Non-toxic
- Activity [5]: 29.7%
- Activity [6]: tde
- Activity [21]: Non-toxic
- Activity [7]: tde
- fold change (FC) [22]: 3.2
- Activity [23]: 31%
- Activity [24]: Non-toxic
- Activity [8]: 49.4%
- Activity [25]: Non-toxic
- Activity [9]: inactive
- Activity [26]: Non-toxic
- Activity [27]: Non-toxic
- Activity [28]: Non-toxic
- fold change (FC) [29]: 4.8
- Activity [30]: 53.6%
- Activity [31]: 28.5%
- Activity [11]: 39%
